Screens (PubChem BioAssay)
The full list was thinned out, with hits kept by preference.
Bfl-1 A1 inh: inhibitors of the anti-apoptotic protein A1, read as caspase activation. MEF A1-2A-BIM cells, Caspase-Glo 3/7 luminescence, 3 h; percent of clofoctol response, vehicle zero. caspase activation, % (concentration not given with the values). 0.066% of 330,000 active. AID 2462;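 active = over half of replicate activation scores above 10%, or exactly half above 10 with the replicate mean above 10; inconclusive = replicate mean below 10 yet half the replicates above 10; inactive = over half of replicates below 10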
UPR CHOP act: apoptotic UPR (CHOP) activation | CHO-CHOP luciferase reporter, luminescence; percent of tunicamycin response over DMSO baseline | 0.34% of 330,000 active | activation, % at 10 µM | AID 449763;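 active = at 10 µM dose, activation of 40% or more, normalized to positive control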;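 note: 100% = tunicamycin at 10 µg/mL and 0% = DMSO alone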
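Evaluation: % reporter activation, DMSO baseline versus tunicamycin full activation; System: CHO-CHOP luciferase reporter cell line; Input: 500 cells/well; Incubation: 6 h compound treatment, 37 °C; Measured by: Steady-Glo luciferase luminescence; Dosing: one dose, 10 µM in 0.5% DMSO; Buffer or medium: F12 medium, 10% FBS; Benchmarks: positive tunicamycin 10 µg/mL, negative DMSO alone.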
CHOP inhibitor: blocks CHOP induction under ER stress; CHO-K1 CHOP-promoter luciferase, tunicamycin-induced, 15-18 h; inhibition, % at 10 µM; 3.8% of 220,000 active;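 active = compounds that reduced the stress-induced luciferase reporter signal by more than about 70% of percent inhibition, limit read from the data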;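 note: 0% = tunicamycin plus vehicle and 100% = wells without tunicamycin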
XBP1 UPR activ: adaptive UPR (XBP1) activation | CHO-XBP1 luciferase reporter, IRE1-XBP1 UPR activation, luminescence; percent of tunicamycin response, DMSO as zero | activation, % at 20 µM | 0.33% of 330,000 active | AID 463104;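 active = versus positive control, 20 µM dose yields 30% or more activation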;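 note: 100% = tunicamycin at 10 µg/mL and 0% = DMSO only wells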
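Material: CHO cell line with stable XBP1 luciferase reporter; schedule: 16-18 h cell attachment at 37 °C, then 6 h compound exposure; signal: glow luminescence from Steady-Glo reagent; medium: serum-containing F12 medium, 10% FBS; benchmarks: tunicamycin 10 µg/mL and vehicle-only wells; read-out: percent activation relative to tunicamycin reference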
* marks the source's active call; other numbers are inactive results; u = inconclusive; x = not tested or not shown; ! = a repeat was not active.

SMILES | Bfl-1 A1 inh | UPR CHOP act | CHOP inhibitor | XBP1 UPR activ
N#CC(C#N)=C1C=CC=CN1/C(=C\c1ccco1)C(=O)c1ccc(-c2ccccc2)cc1 | 1 | x | 107* | x
CC1CC(C)CN(CC(C)(C)NS(=O)(=O)c2ccc(Cl)cc2)C1 (configuration not stated) | 0 | 2 | 94* | 0
CCN1CCN(CCOc2ccccc2-c2ccccc2)CC1 | -1 | 2 | 22 | -1
COc1ccc(N2CCN(C(=O)c3ccc4c(c3)[nH]c(=S)n3c5ccccc5nc43)CC2)cc1 | -1 | 1 | 73* | -2
Cc1ccc(-c2[nH]nc(N)c2N=Nc2cccc(Cl)c2C)cc1 | x | x | 92* | x
CCc1nc(CN2CCCC(C(=O)c3ccc4c5c(cccc35)CC4)C2)c(C)[nH]1 (configuration not stated) | 0 | -1 | 21 | 2
O=[N+]([O-])c1cccc(-c2nnc(-c3ccccc3)o2)c1 | -7 | 4 | 80* | 1
COC(=O)COc1ccccc1C(=O)Nc1ccc(OC)cc1 | 0 | 2 | 1 | 1
CCCn1c(=O)c(C(=O)NNS(=O)(=O)c2ccc(C)cc2)c(O)c2ccccc21 | 0 | 0 | 90* | -1
CC(C)(C)C(=O)N(CCN(C(=O)C(C)(C)C)c1ccccc1)c1ccccc1 | 0 | 2 | 78* | 0
Cc1ccccc1Nc1ncnc2c1cnn2-c1ccccc1 | 0 | 5 | 73* | 4
CC/C(=C\C1CCCCC1)C(NP(=O)(c1ccccc1)c1ccccc1)c1ccccc1 (configuration not stated) | 1 | 1 | 86* | 5
O=C(c1cnn(-c2cccc(F)c2)c1)c1ccccc1O | -6 | 1 | x | 6
Cc1cc(C)cc(NC(=S)NCCN(C2CCCCC2)C2CCCC2)c1 | 0 | 2 | 6 | -1
COc1ccccc1N(Cc1ccccc1)S(=O)(=O)c1cccc(C(=O)NCC2CCCO2)c1 (configuration not stated) | -2 | 3 | x | 0
COCCOc1cc(Nc2nnc(C(F)(F)F)s2)c(Cl)cc1Cl | 1 | 2 | 77* | 0
CCOC(=O)N1CCN(C(=O)Cn2nc(C)n3nc(-c4ccc(OC)cc4)cc3c2=O)CC1 | -1 | 0 | x | -3
Fc1ccc(-n2nnc(-c3cnc4ccccc4c3)n2)cc1 | -6 | -7 | 72* | -8
Cc1ccccc1NCc1ccc([N+](=O)[O-])s1 | 1 | 4 | x | 1
N#C/C(=C\c1cn(Cc2ccc(F)cc2)c2ccccc12)C(=O)NCc1ccco1 | 0 | -1 | 77* | 0
O=C1/C(=C/c2ccccc2)CCCc2ccccc21 | -6 | 3 | 89* | 2
CC1CCCC(C)N1/N=C/c1ccc(O)c(O)c1 (configuration not stated) | 0 | 0 | x | 1
COc1ccc([N+](=O)[O-])cc1NCc1ccco1 | 0 | -2 | 5 | 0
CN(C)CCCNC(=O)/C(=C/c1ccc(-c2ccc([N+](=O)[O-])cc2)o1)NC(=O)c1ccccc1 | 0 | 1 | x | 0
N#Cc1ccccc1OCC(=O)Nc1ccc2c(c1)OCCO2 | -1 | 4 | x | 2
SMILES | Bfl-1 A1 inh | UPR CHOP act | CHOP inhibitor | XBP1 UPR activ
Oc1ccc(N=Nc2c(O)ccc3ccccc23)cc1 | -3 | 0 | 92* | 6
COc1cc2c(cc1NC(=O)CN1C(=O)NC3(CCc4ccccc43)C1=O)oc1ccccc12 (configuration not stated) | 0 | 13 | 79* | 10
O=c1[nH]nc(Cc2ccc(Cl)cc2Cl)c2ccccc12 | 0 | -1 | 80* | -2
COc1ccc(C(C(=O)NC2CCCC2)N(C(=O)CNC(=O)c2ccco2)c2cccnc2)cc1 (configuration not stated) | 0 | 3 | x | -1
CCOc1cc2[nH]c(=O)n(CCC(=O)N3CCN(c4ccccc4OC)CC3)c(=O)c2cc1OCC | 0 | 1 | 30 | 1
Clc1ccc(/C=N/Nc2nnc(Cl)c3ccccc23)cc1 | -5 | 5 | 49 | 6
Cc1nc(N)sc1-c1csc(N(C)c2ccc(O)cc2)n1 | 0 | 5 | 25 | 4
Cc1cc(NC(=O)CCN2C(=O)/C(=C\c3ccccc3Cl)SC2=S)no1 | 0 | -2 | 81* | 1
